Diaph act CS: activates diaphorase or chemically reduces, flagging diaphorase assay artifacts; Diaphorase/resazurin coupled assay, resorufin fluorescence, 16 min; hits give high values; 1 = vehicle wells, 0 = NADH-free wells; activation factor at 20 µM; actives 0.005% (n = 190,000);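 active = diaphorase activity raised at least twofold by the compound at 20 µM; inactive = activation factor below 2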
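Assay system: Purified diaphorase enzyme from Clostridium kluyveri | Amount: Enzyme 0.07 U/mL final | Dosing: Compound 20 µM once, DMSO 1% | Timing: 16 min reaction at room temperature | Detection: Fluorescence, excitation 544 nm and emission 590 nm | Evaluation: Higher resorufin formation from activation or reduction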
eIF4E-4G inh: inhibitors of eIF4E and eIF4G interaction in translation initiation | P63073+Q04637 | TR-FRET eIF4E-eIF4GI(517-606) binding, 2 h | inhibition, % at 21.7 µM | actives 0.37% (n = 220,000) | AID 782;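 also: 0% = full FRET control wells and 100% = background wells lacking eIF4GI fragment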
14-3-3 Bad inh: disrupts binding of bovine 14-3-3 zeta to phospho-Bad peptide; inhibition, % at 21.7 µM; actives 0.71% (n = 220,000); TR-FRET 14-3-3zeta/Dy647-pBad peptide displacement, 1 h; AID 781;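 active = inhibition above about 70%, limit read from the data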;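 also: 0% = full 14-3-3 plus peptide FRET controls and 100% = background without 14-3-3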
p47phox inh: p47phox (human) inhibition; P14598; p47phox/p22phox peptide binding, fluorescence polarization, 2 h; inhibition, % at 24.7 µM; actives 0.53% (n = 220,000); AID 1274;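 also: 0% = p47phox with labelled peptide and 100% = labelled peptide alone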
Hck-Nef inh: human Hck-Nef kinase inhibition; P08631; Recombinant Hck-YEEI plus Nef, Z-Lyte FRET kinase assay; inhibition, % at 20 µM; actives 0.68% (n = 220,000);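 active = Hck-Nef kinase inhibition above about 50%, limit read from the data; inactive = inhibition below that limit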;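 also: 0% = DMSO with Hck plus Nef and 100% = Hck alone without Nef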
Numbers without * were called inactive; nt = not tested or not shown; [ ] = remark or other dose. In the library only some 2% were active in any assay of this set; here they are far more common.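 The calls were made as follows, unless noted: active = inhibition above about 30% (limit read from the data); inactive = the rest.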

SMILES | Diaph act CS | eIF4E-4G inh | 14-3-3 Bad inh | p47phox inh | Hck-Nef inh
CCCCCCCCCCCCCCCC[n+]1ccc(C(N)=O)cc1 | 1.6 | 77.6*[fluorescence artefact?] | 79.4*[fluorescence artefact?] | 101.0* | 22.6
O=C(Nc1ccc(Cl)cc1)ON=C1CCCC1 | 0.9 | -1.5 | -0.8 | 9.1 | 1.4
O=S(=O)(Cc1ccc(Cl)cc1)N1CCN(Cc2ccccc2)CC1 | 1 | -1.1 | 1.6 | -11.7 | 1.2
Cc1cc(OCC(=O)Nc2ccc(F)c(F)c2)nc(C(C)C)n1 | 0.9 | -16.4 | 0.1 | 164.7* | 7.9
C=CCc1cc(Cl)ccc1OCCOCCN(C)C | 0.9 | -4.4 | 53.8 | -14.2 | -3.7
CN(CC(=O)Nc1ccc(S(=O)(=O)N2CCCC2)cc1)Cc1c(F)cccc1Cl | 0.9 | 0.2 | -6.5 | -16.7 | 2.9
COc1ccc(/C=N/NC(=O)c2nc(Cl)c(Cl)c(N)c2Cl)cc1COc1ccc(F)cc1F | 1 | -3.0 | 5.1 | -28.3 | 0.8
CC(C)(C)OC(=O)N1CCCN(C(=O)Nc2ccc(C(F)(F)F)cc2)CC1 | nt | -1.9 | 3.0 | -5.0 | 10.5
Cc1ccc(C(=O)C2C(=O)c3ccccc3C2=O)cc1 | 0.9 | 9.2 | 81.8* | 7.8 | 0.9
O=C(CCCN1C(=O)/C(=C\c2cccs2)SC1=S)Nc1cccc(C(=O)O)c1 | 0.9 | 0.7 | 5.5 | -2.6 | 22.0
COC(=O)c1sc(N2C(=O)c3oc4ccccc4c(=O)c3C2c2cccs2)nc1C (configuration not stated) | 0.7 | 9.2 | 49.5 | 49.5* | 41.2
O=C(N/N=C/c1ccncc1)c1cccc(S(=O)(=O)Nc2ccc(Cl)cc2)c1 | nt | 92.4* | 40.4 | 16.8 | 28.8
CCOC(=O)C(C)Sc1ccc2nnc(-c3ccc(F)cc3)n2n1 (configuration not stated) | 0.9 | 50.8* | -4.0 | -0.6 | -1.6
Cc1ccc2nc3nc(NCC4CCCO4)c(C(=O)NC4CCCCC4)cc3c(=O)n2c1 (configuration not stated) | nt | -3.7 | -1.0 | -5.1 | 134.3*
Cc1cc(C)n(NC(=S)NC2CCCCC2)c(=O)c1C#N | nt | 3.8 | -4.7 | -2.4 | -3.9
CCC(C(=O)NC(C)CCc1ccccc1)n1nc(C)n2c(cc3occc32)c1=O (configuration not stated) | 1 | 2.3 | -8.2 | -13.3 | 4.0
Cc1ccc(CNC(=O)c2cc3c(=O)n4ccccc4nc3n(CC3CCCO3)c2=N)cc1 (configuration not stated) | 1 | -1.7 | 8.2 | -2.5 | 38.5
CN(c1ccccc1)S(=O)(=O)c1cccc(NC(=O)c2ccc3ncsc3c2)c1 | nt | 3.2 | 3.2 | -11.7 | -45.9
COc1ccc(Nc2nc(NCc3ccco3)nc(N/N=C/c3ccccc3)n2)cc1 | 1 | -1.5 | 81.3* | 2.0 | -0.5
O=C(COc1cccc(Br)c1)NN=C1c2ccccc2-c2ccccc21 | 1 | 18.6 | 43.9 | 68.2* | 28.4
Oc1cccc(NC(=S)Nc2ccccc2)c1 | nt | -8.9 | 99.4* | 7.8 | 26.9
CCn1c(=NC(=O)C2COc3ccccc3O2)sc2c(C)ccc(OC)c21 (configuration not stated) | nt | 90.0* | -6.3 | 12.8 | 23.0
O=C(CSc1nc(O)cc(=O)[nH]1)N1c2ccccc2CCc2ccccc21 | nt | -9.4 | -1.1 | -24.9 | 28.5
CC(=O)NS(=O)(=O)c1ccc(NC(=O)c2ccc3c(c2)C(=O)N(CCC(C)C)C3=O)cc1 | 0.8 | 16.5 | -0.3 | 59.3* | 3.0
CCN1/C(=C2/OC(=S)N(C)C2=O)Sc2ccccc21 | 0.9 | -1.4 | -8.1 | -17.5 | -0.1
SMILES | Diaph act CS | eIF4E-4G inh | 14-3-3 Bad inh | p47phox inh | Hck-Nef inh
CC(=O)Nc1ccc(S(=O)(=O)NCc2ccc(C(=O)NCc3ccc(Cl)cc3)cc2)cc1 | 1 | -37.4 | 74.4* | 12.1 | 2.9
COc1ccc(CN2C(=O)c3cccnc3C2Nc2ccc(OC)c(Cl)c2)cc1 (configuration not stated) | 1 | -4.3 | 83.1* | -3.3 | 3.1
CSc1cccc(NC(=S)N(Cc2ccc(C)cc2)Cc2cccnc2)c1 | 0.8 | 87.1* | -12.7 | -13.1 | 3.4
CCCCCCCCCCCCCCCC[n+]1cccc(C(=O)N(CC)CC)c1 | 2* | 76.5*[fluorescence artefact?] | 98.0*[fluorescence artefact?] | 107.5* | 7.8
CC12CC3CC(C)(C1)CC(CN1CCOCC1)(C3)C2 | 1 | 9.2 | 6.8 | 38.9* | 0.8
Cc1ccc(/C=C/c2nc3ccccc3s2)s1 | 0.9 | 0.9 | 77.5* | -40.1 | 7.3
O=C(O)CCC(=O)N1CCOc2ccc(Cl)cc21 | 0.9 | 1.3 | -0.6 | 36.8* | -0.8

Source: PubChem
